Measurements as given in ChEMBL document CHEMBL1128357, “Synthesis and biological properties of water-soluble p-boronophenylalanine derivatives. Relationship between water solubility, cytotoxicity, and cellular uptake” (J Med Chem, 1995).
Values after ≈ are worked out from the molar mass of the structure shown.

Key:
[1] = Solubility in water at room temperature; format: physicochemical; conditions: read-out: S
In short: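 Excess boron compound was dissolved, and the undissolved material was removed by membrane filtration. Boron concentration of the saturated solution was measured by ICP-AES. Three replicates, mean ± SE.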

[2] = system: B16; assay: Cytotoxicity of compound towards B-16 melanoma cells, expressed as survival ratio of cells; format: functional, Mus musculus
[3] = system: TIG-1-20; assay: Cytotoxicity of compound towards TIG-1-20 hybrobrast cells, expressed as survival ratio of cells; format: functional, Homo sapiens

Compound	solubility [1]	Survival ratio [2]	Survival ratio [3]
NC(Cc1ccc(B(O)O)cc1)C(=O)O (configuration not stated)	7.7 mM (≈ 1.61 mg/mL)	20%	20%
NC(Cc1ccc(B(O)O)cc1)C(=O)NC(COC(CO)CO)COC(CO)CO (configuration not stated)	1200 mM (≈ 516 mg/mL)	62%	73%
NC(Cc1ccc(B(O)O)cc1)C(=O)NC(CO)CO (configuration not stated)	660 mM (≈ 186 mg/mL)	60%	71%
NC(Cc1ccc(B(O)O)cc1)C(=O)NCCO (configuration not stated)	600 mM (≈ 151 mg/mL)	60%	66%
